STEP block = inhibitors of human striatal-enriched phosphatase STEP. P54829. recombinant STEP, OMFP fluorogenic substrate, fluorescence. inhibition, % at 20 µM. hit rate 0.25% among 360,000. AID 588621;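 active means inhibition at 20 µM, scaled per plate between control wells, above about 37%, limit read from the data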;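 further: 0% = DMSO with enzyme and substrate and 100% = substrate only without enzyme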
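material = STEP tyrosine phosphatase | reagent = fluorogenic phosphatase substrate OMFP at 25 µM final | doses = single compound dose of 20 µM, 1% DMSO final | schedule = 20 min reaction, room temperature, in the dark | measured by = fluorescence, 480/540 nm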
DNMT1 inh = blocks human DNA methyltransferase DNMT1. inhibition (reported as % activation of signal), % at 10 µM. P26358. DNMT1 molecular beacon, Hinp1I cleavage, fluorescence. hit rate 0.83% among 360,000; in the data active means inhibition above about 50%
LMPTP block = LMPTP (human) inhibition; P24666; recombinant LMPTP-A, OMFP fluorogenic substrate, fluorescence intensity; hit rate 0.22% among 360,000; inhibition, % at 20 µM;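 active means compounds that cut the enzyme signal by at least half of the control window in the single-dose screen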;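 further: plate controls were DMSO wells with enzyme plus substrate for no effect and substrate without enzyme for full effect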
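Test system: LMPTP-A phosphatase enzyme; input: 0.625 nM LMPTP-A final; reagent: OMFP substrate, 400 µM final; compound dosing: 20 µM single dose, 3% DMSO; incubation: 50 min dark incubation at room temperature; measured by: endpoint fluorescence intensity from OMFP dephosphorylation; measure: % inhibition relative to no-enzyme and uninhibited control wells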
SUMO1 PPI mod = SUMO1-SIM interaction modulation | P63165 | SUMO1 binding to a labelled peptide, TR-FRET, 1 h | inhibition, % at 20 µM | hit rate 0.33% among 360,000 | AID 602429; in the data active means inhibition above about 37%
Target sequence (P63165 whole entry, looked up): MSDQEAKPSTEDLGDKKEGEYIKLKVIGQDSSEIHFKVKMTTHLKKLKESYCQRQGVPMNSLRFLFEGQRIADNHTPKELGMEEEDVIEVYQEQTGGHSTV
Scp-1 inhibitor = Scp-1 (human) phosphatase inhibition; inhibition, % at 20 µM; hit rate 0.88% among 340,000; Recombinant Scp1, phosphopeptide, malachite green phosphate absorbance; AID 493091; Q9GZU7;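 active means inhibition above about 50% at 20 µM, limit read from the data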;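 further: plate controls were DMSO wells with enzyme for no effect and wells lacking enzyme for full effect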
Target sequence (Q9GZU7 76-261 limits assumed): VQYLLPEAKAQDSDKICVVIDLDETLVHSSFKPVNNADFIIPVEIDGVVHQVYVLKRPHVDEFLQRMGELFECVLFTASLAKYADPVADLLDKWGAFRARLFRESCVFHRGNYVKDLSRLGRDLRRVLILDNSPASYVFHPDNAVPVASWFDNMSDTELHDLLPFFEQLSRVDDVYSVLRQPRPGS
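Test system: SCP-1 phosphatase catalytic domain, residues 76-261 | Compound dosing: One concentration, 20 µM, with 1.0% DMSO | Schedule: 45 min room-temperature reaction, 5 min colour, 30 min stabiliser | Detection: Absorbance at 630 nm | Read-out basis: % inhibition of SCP-1 phosphate liberation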
CSN inh = CSN deneddylation inhibition; Q92905; Purified CSN, SCF-Nedd8-OG deneddylation, fluorescence polarization; inhibition, % at 12.5 µM; hit rate 0.38% among 360,000; AID 651999;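 active means pattern-corrected inhibition above about 35%, with an unprinted fluorescence ratio check between 0.5 and 1.5, limit read from the data, passing the limit was not always enough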;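 further: 0% = enzyme with substrate and 100% = substrate without enzyme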
Target sequence (Q92905 whole entry, looked up, one chain of several): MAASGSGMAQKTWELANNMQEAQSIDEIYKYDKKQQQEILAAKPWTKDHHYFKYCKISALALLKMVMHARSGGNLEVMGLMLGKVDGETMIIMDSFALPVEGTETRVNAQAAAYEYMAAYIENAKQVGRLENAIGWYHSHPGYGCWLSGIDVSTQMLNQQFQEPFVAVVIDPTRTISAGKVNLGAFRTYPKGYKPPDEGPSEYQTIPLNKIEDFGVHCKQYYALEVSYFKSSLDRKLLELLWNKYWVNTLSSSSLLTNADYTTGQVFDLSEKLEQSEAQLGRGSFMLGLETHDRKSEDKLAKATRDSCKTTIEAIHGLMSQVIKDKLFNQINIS
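assay system = purified human Csn5 enzyme expressed in HEK293T cells | amount = 0.24 nM enzyme | buffer or medium = Tris/NaCl/DTT buffer, pH 7.5 | reagent = 10 nM SCFSkp2-Nedd8OG | compound = one concentration, 12.5 µM, 0.25% DMSO | times = 90 min reaction at room temperature | signal = FP | read-out basis = % inhibition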
DNMT1 interf DR = beacon fluorescence artifact, dose response counter-screen. IC50, µM. shares compounds with DNMT1 inh. molecular beacon fluorescence, spectral interference counter-screen. AID 602382. 200 tested, under 10 active; call rule not given here
DNMT1 confirm = DNMT1 inhibition confirmation, single concentration | hit rate 8% among 2,300 | shares compounds with DNMT1 inh | inhibition, % at 10 µM | DNMT1 molecular beacon HinP1I cleavage, fluorescence;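 active means average inhibition of at least 30% in the single-concentration confirmation test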
Beacon interf = shows spectral interference in the DNMT1 beacon assay; shares compounds with DNMT1 inh; DNMT1 molecular beacon spectral interference counterscreen, fluorescence 485/520; activation (fluorescence interference), % at 10 µM; hit rate 1% among 2,300; AID 602387;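 active means activation of at least 30% at 10 µM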;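 further: DNMT1 catalytic domain with a HinP1I cleavage step and a FAM/dabcyl DNA beacon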
Starred values were filed as active, the others as inactive. A selection: hits, their analogues and other compounds. The true share with any hit is near 1.9%.

Results for COc1ccc(NS(=O)(=O)c2ccc(O)c(NC(=O)c3cc4c(C)nn(-c5ccc(F)cc5)c4s3)c2)cc1 ?
STEP block: -2; DNMT1 inh: 97*; LMPTP block: 3; SUMO1 PPI mod: 12; Scp-1 inhibitor: 16; CSN inh: 12; DNMT1 interf DR: >99; DNMT1 confirm: 69*; Beacon interf: -4

Results for O=C(OCC(=O)N1CCOCC1)c1ccc2c(c1)OCCO2 ?
STEP block: -5; DNMT1 inh: 13; LMPTP block: 0; SUMO1 PPI mod: 1; Scp-1 inhibitor: -2; CSN inh: 5

What do the screens show for `Cn1c(=O)c2cc(S(=O)(=O)NC(C(=O)Nc3cccc(F)c3)c3ccccc3)ccc2n(C)c1=O` (stereo not drawn)?
STEP block: -8; DNMT1 inh: 83*; LMPTP block: 0; SUMO1 PPI mod: 4; Scp-1 inhibitor: -7; CSN inh: -2; DNMT1 confirm: 1; Beacon interf: 4

What do the screens show for `CCCNC(=O)c1ccc2c(=O)n(Cc3ccco3)c(=S)[nH]c2c1`?
STEP block: 1; DNMT1 inh: 1; LMPTP block: 0; SUMO1 PPI mod: 5; Scp-1 inhibitor: -3; CSN inh: 21

Results for COc1ccccc1C(N)=S ?
STEP block: -1; DNMT1 inh: 0; LMPTP block: -3; SUMO1 PPI mod: 2; Scp-1 inhibitor: -4; CSN inh: -2

Results for Cn1nc(CC(=O)NC2CCCCCCCCCCC2)c2ccccc2c1=O ?
STEP block: 2; DNMT1 inh: 69*; LMPTP block: 0; SUMO1 PPI mod: -5; Scp-1 inhibitor: 7; CSN inh: 1; DNMT1 confirm: 1; Beacon interf: 0

What do the screens show for `Cc1cc2c(c(=O)n1Cc1cccnc1)C(Cc1ccccc1)C(C#N)=C(N)O2` (stereo not drawn)?
STEP block: 2; DNMT1 inh: 56*; LMPTP block: 2; SUMO1 PPI mod: -6; Scp-1 inhibitor: 1; CSN inh: 0; DNMT1 confirm: -1; Beacon interf: 3

How did COC(=O)/C=c1/sc2nc3ccccc3n2c1=O do in these assays?
STEP block: 14; DNMT1 inh: 1; LMPTP block: 1; SUMO1 PPI mod: -7; Scp-1 inhibitor: -6; CSN inh: 4

How did N#C/C(=C/c1ccc(-c2ccc([N+](=O)[O-])cc2)o1)C(=O)Nc1nc(-c2cccs2)cs1 do in these assays?
STEP block: 3; DNMT1 inh: 87*; LMPTP block: 11; SUMO1 PPI mod: -25; Scp-1 inhibitor: 5; CSN inh: 2; DNMT1 confirm: 1; Beacon interf: -3

How did O=C(Nc1ccc(Cc2ccc(NC(=O)Nc3cccnc3)cc2)cc1)Nc1cccnc1 do in these assays?
STEP block: 1; DNMT1 inh: 51*; LMPTP block: 16; SUMO1 PPI mod: 15; CSN inh: 6; DNMT1 confirm: -1; Beacon interf: 0

Results for O=[N+]([O-])c1ccc(/C=C/c2ccc3cccc(O)c3n2)cc1 ?
STEP block: 1; DNMT1 inh: 67*; LMPTP block: 0; SUMO1 PPI mod: -4; Scp-1 inhibitor: -4; CSN inh: 2; DNMT1 confirm: 9; Beacon interf: 2

How did COc1cc(NC(=S)N2CCN(CCO)CC2)c(OC)cc1Cl do in these assays?
STEP block: 3; DNMT1 inh: -4; LMPTP block: -2; SUMO1 PPI mod: 1; Scp-1 inhibitor: -4; CSN inh: 5

What do the screens show for `O=C(COc1cc(O)c2c(=O)cc(-c3ccccc3)oc2c1)c1ccc(F)cc1`?
STEP block: 5; DNMT1 inh: 54*; LMPTP block: 1; SUMO1 PPI mod: -6; Scp-1 inhibitor: 9; CSN inh: 3; DNMT1 confirm: 2; Beacon interf: -7

Results for COc1ccc(S(=O)(=O)NCc2ccc3c(c2)cc(C)n3C)cc1 ?
STEP block: 2; DNMT1 inh: 59*; LMPTP block: 36; SUMO1 PPI mod: -20; Scp-1 inhibitor: -7; CSN inh: -4; DNMT1 confirm: 0; Beacon interf: 15

Results for c1ccc(-c2csc(-n3cnnn3)n2)cc1 ?
STEP block: 0; DNMT1 inh: -7; LMPTP block: -1; SUMO1 PPI mod: -4; Scp-1 inhibitor: -1; CSN inh: 3

What do the screens show for `O=c1[nH]c2ccccc2c2nc3ccccn3c12`?
STEP block: 2; DNMT1 inh: 8; LMPTP block: 0; SUMO1 PPI mod: -2; Scp-1 inhibitor: 0; CSN inh: 3

Results for COc1ccc(-n2nc(C(=O)NCC(=O)Nc3cccc(Cl)c3)c3ccccc3c2=O)cc1OC ?
STEP block: 10; DNMT1 inh: 60*; LMPTP block: 34; SUMO1 PPI mod: -65; Scp-1 inhibitor: 38; CSN inh: 27; DNMT1 confirm: -3; Beacon interf: -7

Results for NNC(=O)c1[nH]c(-c2ccccc2)cc1-c1ccccc1 ?
STEP block: 1; DNMT1 inh: 68*; LMPTP block: 2; SUMO1 PPI mod: -2; Scp-1 inhibitor: 2; CSN inh: 1; DNMT1 confirm: 4; Beacon interf: 5

What do the screens show for `Cc1cnc(NC(=O)c2ccc(-c3ccc([N+](=O)[O-])cc3)o2)s1`?
STEP block: 2; DNMT1 inh: -8; LMPTP block: 5; SUMO1 PPI mod: -19; Scp-1 inhibitor: -5; CSN inh: -8

Results for CCOC(=O)c1c(C)[nH]c(C(=O)COC(=O)CCC2CCCC2)c1C ?
STEP block: -2; DNMT1 inh: 6; LMPTP block: -2; SUMO1 PPI mod: 5; Scp-1 inhibitor: -2; CSN inh: 1

Results for Cc1cccc(CC(=O)NCCN2CCCCC2)c1 ?
STEP block: 1; DNMT1 inh: 57*; LMPTP block: 1; SUMO1 PPI mod: 1; Scp-1 inhibitor: 33; CSN inh: -2; DNMT1 confirm: -1; Beacon interf: 2

Screening data: PubChem, Sanford-Burnham Center for Chemical Genomics
